Active and inactive are the calls of the source. The rule behind the calls is not given here. Square brackets hold non-standard residues; d marks the D form. Peptide text beside a SMILES is read from it. * marks the point of attachment. Dolaproine = CO[C@@H]([C@@H]1CCCN1)[C@@H](C)C(=O)O; Dil = CC[C@H](C)[C@H](NC)[C@@H](CC(=O)O)OC; X3 = C[C@@H](N*)[C@@H](O)c1ccccc1; NMeV = CN[C@H](C(=O)O)C(C)C
Key:
[1] = Cytotoxicity against human PC-3 cells assessed as inhibition of cell growth incubated for 72 hrs by CellTiter 96 aqueous assay; type: toxicity, cell-based
Method in brief: (§1)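 PC-3 or MDA-MB-231 cells were treated the day after seeding with serial dilutions, from 2000 nM for conjugates and 100 nM for MMAE, for 72 h. Then the assay was stopped, or run 72 h more after a medium change (single) or re-treatment (double). Controls got 0.05 % DMSO. Read-out was MTS absorbance at 490 nm after 90 min. IC50 by non-linear regression; ≥2 experiments, triplicates.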

[2] = Cytotoxicity against human cells MDA-MB-231 assessed as inhibition of cell growth incubated for 72 hrs by CellTiter 96 aqueous assay; type: toxicity, cell-based; settings: MDA-MB-231 cells; method in brief: as §1
[3] = Cytotoxicity against human PC-3 cells assessed as inhibition of cell growth incubated with compound for 72 hrs followed by further incubated for 72 hrs (single treatment) by CellTiter 96 aqueous assay; type: toxicity, cell-based; method in brief: as §1
[4] = Cytotoxicity against human PC-3 cells assessed as inhibition of cell growth incubated for 72 hrs and followed by treated with compound continued incubation for further 72 hrs (double treatment) after retreatment of compound by CellTiter 96 aqueous assay; type: toxicity, cell-based; method in brief: as §1
[5] = Cytotoxicity against human MDA-MB-231 cells assessed as inhibition of cell growth incubated with compound for 72 hrs followed by further incubated for 72 hrs (single treatment) by CellTiter 96 aqueous assay; type: toxicity, cell-based; method in brief: as §1
[6] = Cytotoxicity against human MDA-MB-231 cells assessed as inhibition of cell growth incubated for 72 hrs and followed by treated with compound continued incubation for further 72 hrs (double treatment) after retreatment of compound by CellTiter 96 aqueous assay; type: toxicity, cell-based; method in brief: as §1
PC-3 [7] = assay: Antitumor activity against human PC-3 cells xenografted in mouse assessed as median survival day at 1 mg/kg, ip administration for 33 days; type: functional; settings: time 33 day
PC-3 [8] = assay: Antitumor activity against human PC-3 cells xenografted in mouse assessed as reduction in tumour volume relative to control; type: functional; set-up: scale not given: the % may be the effect or the level left
Method in brief: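 Acute study in mice bearing subcutaneous PC-3 tumours. Single i.p. dose (0.1 mL) 9 days after inoculation, at a mean tumour volume of 62 mm³. Eight per group, randomized. Conjugates at 2 mg/kg MMAE-content, free MMAE at 1 mg/kg, in 5 % DMSO in water; solvent controls. Calliper volume V = ab²×π/6. Sacrifice at 20 % weight loss or 2000 mm³.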

[9] = Biodistribution in mouse xenografted with human PC-3 cells assessed as tumour environment incubated for 24 hrs by LC-HRMS; type: ADME, organism-based, Neoplasm; settings: in vivo
Method in brief: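 Mice bearing PC-3 xenografts received a single 2 mg/kg i.p. dose. Blood, tumour, liver, kidneys, heart, lungs and pancreas were collected at 1, 6 and 24 h and pooled per group. Tissues were homogenised in water (1:2 w/v) and centrifuged. Released MMAE was measured by LC-HRMS and expressed as %ID/g (n = 3).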

[10] = Biodistribution in kidney mouse xenografted with human PC-3 cells incubated for 24 hrs by LC-HRMS; type: ADME, organism-based; settings: in vivo
Method in brief: (§2)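 Mice bearing s.c. PC-3 tumours given a single i.p. dose of 2 mg/kg; 3 mice per time point, sampled at 1, 6 and 24 h. Blood, tumour, liver, kidneys, heart, lungs and pancreas pooled per group and homogenised in water (1:2 w/v); supernatants analysed for MMAE by LC-HRMS; expressed as %ID/g.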

[11] = Biodistribution in liver of mouse xenografted with human PC-3 cells incubated for 24 hrs by LC-HRMS; type: ADME, organism-based; settings: in vivo; method in brief: as §2
[12] = Biodistribution in mouse pancreas xenografted with human PC-3 cells assessed as parent compound by LC-HRMS; type: ADME, organism-based; settings: in vivo; method in brief: as §2
[13] = Biodistribution in mouse pancreas xenografted with human PC-3 cells by LC-HRMS relative to control; type: ADME, organism-based; settings: in vivo
PC-3 [14] = assay: Antitumor activity against human PC-3 cells xenografted with mouse assessed as median survival days at 1 mg/kg, ip (reference value: 33 days)
[15] = biological target: T1, Gastrin-releasing peptide receptor (Homo sapiens, UniProt P30550); assay: Displacement of 125 I- [Tyr4] from bombesin receptor 2 in human PC-3 cells assessed as inhibition by radioligand displacement assay; type: cell-based
Method in brief: (§3)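 Competition binding on membrane preparations from PC-3 or MDA-MB-231 cells against ¹²⁵I-[Tyr⁴]-bombesin, with conjugates at 10 μM–10 pM. IC50 was taken as the concentration giving 50 % inhibition of tracer binding.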

[16] = biological target: T1, Gastrin-releasing peptide receptor; assay: Displacement of 125 I- [Tyr4] from bombesin receptor 2 in human MDA-MB-231 cells assessed as inhibition by radioligand displacement assay; type: cell-based; method in brief: as §3
[17] = Metabolic stability in human plasma assessed as half life at 5 uM measured upto 24 hrs by LC-HRMS analysis; type: ADME, cell-free
Method in brief: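 Conjugates at 5 μM were incubated in human or mouse plasma at 37 °C, in duplicate. Samples were taken at t0, 0.25, 0.5, 1, 2, 4 and 24 h and quenched with 1 % formic acid in MeCN (2× volume). After centrifugation (14000 rpm, 4 °C), supernatants were diluted 1:1 with water and analysed by LC-HRMS.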

[18] = Toxicity in mouse xenografted with human PC-3 cells assessed as body weight loss at 1 mg/kg, ip administered relative to control; type: organism-based; settings: in vivo, 2 mg/kg, in the assay text read “2 mg/kg” for “1 mg/kg”
Method in brief: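 Toxicity in mice bearing subcutaneous PC-3 tumours after a single i.p. dose 9 days post-inoculation. Free drug at 1 mg/kg, conjugates at 2 mg/kg MMAE-content, in 5 % DMSO in water; solvent controls; eight per group. Body weight followed periodically. Endpoint at 20 % weight loss; behaviour (activity, coat, stool, paleness) also scored.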

PC-3 [19] = assay: Antitumor activity against human PC-3 cells xenografted in mouse assessed as inhibition in tumour growth at 0.5 mg/kg, ip administered upto 23 days; type: functional, organism-based; settings: time <= 23.0 day
Method in brief: (§4)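 Chronic study in mice bearing subcutaneous PC-3 tumours. Dosing began 8 days after cell inoculation, at a mean tumour volume of 93 mm³. Seven per group, randomized. Four i.p. doses (0.1 mL) on days 8, 11, 16 and 23 of 0.5 mg/kg MMAE-content, in 5 % DMSO in water for injection; controls got solvent. Tumour volume by calliper, V = ab²×π/6.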

PC-3 [20] = assay: Antitumor activity against human PC-3 cells xenografted in mouse assessed as reduction in tumour weight at 0.5 mg/kg, ip administered upto 23 days relative to control; type: functional; set-up: scale not given: the % may be the effect or the level left; settings: time <= 23 day
PC-3 [21] = assay: Antitumor activity against human PC-3 cells xenografted in mouse assessed as reduction in tumour size at 0.5 mg/kg, ip administered upto 23 days relative to control; type: functional; set-up: scale not given: the % may be the effect or the level left; settings: time <= 23 day; method in brief: as §4
PC-3 [22] = assay: Antitumor activity against human PC-3 cells xenografted with mouse assessed as median survival days at 2 mg/kg, ip (reference value: 33 days)

T1 sequence (P30550 whole entry): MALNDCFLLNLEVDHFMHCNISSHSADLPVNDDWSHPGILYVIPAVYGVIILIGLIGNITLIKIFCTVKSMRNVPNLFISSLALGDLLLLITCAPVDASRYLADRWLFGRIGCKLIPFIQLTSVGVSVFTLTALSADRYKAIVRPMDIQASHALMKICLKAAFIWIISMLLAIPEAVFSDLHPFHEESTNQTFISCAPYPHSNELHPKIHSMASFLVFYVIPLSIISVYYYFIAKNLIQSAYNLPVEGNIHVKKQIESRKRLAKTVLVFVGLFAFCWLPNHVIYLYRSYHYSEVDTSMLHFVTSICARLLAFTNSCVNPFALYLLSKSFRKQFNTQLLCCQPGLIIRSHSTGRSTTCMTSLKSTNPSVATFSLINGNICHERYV

SMILES | IC50 at 72 h [1] [nM] | IC50 at 72 h [2] [nM] | IC50 at 144 h [3] [nM] | IC50 at 144 h [4] [nM] | IC50 at 144 h [5] [nM] | IC50 at 144 h [6] [nM] | Activity (PC-3 [8]) [%] | Drug uptake [9] | other results
CC[C@H](C)[C@@H]([C@@H](CC(=O)N1CCC[C@H]1[C@H](OC)[C@@H](C)C(=O)N[C@H](C)[C@@H](O)c1ccccc1)OC)N(C)C(=O)[C@@H](NC(=O)[C@@H](NC)C(C)C)C(C)C (H-[NMeV]V[Dil][Dolaproine]-X3) | 3.4 | 10.1 | 0.4 | 0.3 | 0.2 | 0.2 | 15.9 | Active | Survival (PC-3 [7]): 24.5 days; Drug uptake [10]: Active; Drug uptake [11]: Active; Drug uptake [12]: 10.1%; Drug uptake [13]: 3.55%; Survival (PC-3 [14]): 24.5 days
CC[C@H](C)[C@@H]([C@@H](CC(=O)N1CCC[C@H]1[C@H](OC)[C@@H](C)C(=O)N[C@H](C)[C@@H](O)c1ccccc1)OC)N(C)C(=O)[C@@H](NC(=O)[C@H](C(C)C)N(C)C(=O)OCc1ccc(NC(=O)[C@H](CCCNC(N)=O)NC(=O)[C@@H](NC(=O)[C@H](CCC(=O)O)NC(=O)CCCCCN2C(=O)CC(SC[C@H](NC(C)=O)C(=O)NCCOCCOCCOCCOCCC(=O)N[C@H](Cc3ccccc3)C(=O)N[C@@H](CCC(N)=O)C(=O)N[C@@H](CC3=CNC4C=CC=CC34)C(=O)N[C@@H](C)C(=O)N[C@H](C(=O)NCC(=O)N[C@@H](Cc3c[nH]cn3)C(=O)N[C@@H](CC(C)C)[C@@H](O)CC(=O)N[C@@H](CC(C)C)C(N)=O)C(C)C)C2=O)C(C)C)cc1)C(C)C (stereo not given in full) | 29.6 | 526 | 4.8 | 3.5 | 42.3 | 43.3 | 65.2 | Active | IC50 [15]: 59.4 nM; IC50 [16]: 69.5 nM; half-life at 5 µM [17]: 4.6 h; Activity [18]: < 20%; Activity (PC-3 [19]): Active; Activity (PC-3 [20]): 41.6%; Activity (PC-3 [21]): 59.8%; Survival (PC-3 [22]): 49 days
